Reference: ChEMBL document CHEMBL2375304, “Synthesis and anticancer activity of novel 2-pyridyl hexahyrocyclooctathieno[2,3-d]pyrimidine derivatives” (2013)

How the values were obtained:
Type in all cases: functional
MDA-MB-435 = assay: Growth inhibition of human MDA-MB-435 cells at 10^-5 M after 48 hrs by Sulforhodamine B assay relative to control; conditions: MDA-MB-435, 48 h, read-out: GI
Summary of the method: (§1)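 Single-dose screen at 10⁻⁵ M. Cells are preincubated 24 h at 37 °C in 5% CO2, then exposed to the compound, diluted from a DMSO stock into medium with gentamicin, for 48 h. Adherent cells are fixed with cold TCA (final 10%) and suspension cells with TCA (final 16%). Cells are stained with 0.4% SRB in 1% acetic acid and bound dye is read at 515 nm. Percent growth inhibition is taken against control wells and time-zero plates.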

SF-539 = assay: Growth inhibition of human SF539 cells at 10^-5 M after 48 hrs by Sulforhodamine B assay relative to control; conditions: SF-539, 48 h, read-out: GI
Summary of the method: (§2)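 Single-dose primary screen at 10⁻⁵ M across 49 lines. Cells were plated 24 h beforehand, with a TCA-fixed time-zero plate, then exposed 48 h at 37 °C, 5% CO2. Cells were fixed with cold TCA, stained with SRB and read at 515 nm. Percent growth was calculated against time-zero and untreated-control absorbances.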

OVCAR-8 = assay: Growth inhibition of human OVCAR8 cells at 10^-5 M after 48 hrs by Sulforhodamine B assay relative to control; conditions: OVCAR-8, 48 h, read-out: GI; summary of the method: as §2
Hs-578T = assay: Growth inhibition of human Hs578T cells at 10^-5 M after 48 hrs by Sulforhodamine B assay relative to control; conditions: read-out: GI; summary of the method: as §1
IGROV-1 = assay: Growth inhibition of human IGROV1 cells at 10^-5 M after 48 hrs by Sulforhodamine B assay relative to control; conditions: IGROV-1, 48 h, read-out: GI; summary of the method: as §1
MDA-MB-231 = assay: Growth inhibition of human MDA-MB-231 cells at 10^-5 M after 48 hrs by Sulforhodamine B assay relative to control; conditions: MDA-MB-231, 48 h, read-out: GI; summary of the method: as §1
A549 = assay: Growth inhibition of human A549/ATCC cells at 10^-5 M after 48 hrs by Sulforhodamine B assay relative to control; conditions: A549, 48 h, read-out: GI; summary of the method: as §1
NCI-H322M = assay: Growth inhibition of human NCI-H322M cells at 10^-5 M after 48 hrs by Sulforhodamine B assay relative to control; conditions: read-out: GI; summary of the method: as §2
T47D = assay: Growth inhibition of human T47D cells at 10^-5 M after 48 hrs by Sulforhodamine B assay relative to control; conditions: read-out: GI
Summary of the method: (§3)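 Single-dose stage: compound tested at 10⁻⁵ M in the 49-cell-line panel. Cells grew 24 h at 37 °C, 5% CO₂ before drug addition. Drug stock was in DMSO at 400-fold, diluted in medium with gentamicin. After 48 h exposure, adherent cells were fixed with cold TCA (10% final) and stained with 0.4% SRB in 1% acetic acid. Dye was solubilized in 10 mM Tris, read at 515 nm. Growth percentage was taken relative to untreated control and time-zero plates.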

OVCAR-4 = assay: Growth inhibition of human OVCAR4 cells at 10^-5 M after 48 hrs by Sulforhodamine B assay relative to control; conditions: OVCAR-4, 48 h, read-out: GI; summary of the method: as §2
MCF7 = assay: Growth inhibition of human MCF7 cells at 10^-5 M after 48 hrs by Sulforhodamine B assay relative to control; conditions: MCF7, 48 h, read-out: GI; summary of the method: as §1
ACHN = assay: Growth inhibition of human ACHN cells at 10^-5 M after 48 hrs by Sulforhodamine B assay relative to control; conditions: read-out: GI; summary of the method: as §1
[1] = Growth inhibition of human NCI-ADR-RES cells at 10^-5 M after 48 hrs by Sulforhodamine B assay relative to control; conditions: read-out: GI; summary of the method: as §2
U-251 = assay: Growth inhibition of human U251 cells at 10^-5 M after 48 hrs by Sulforhodamine B assay relative to control; conditions: U-251, 48 h, read-out: GI; summary of the method: as §3
LOX IMVI = assay: Growth inhibition of human LOXIMVI cells at 10^-5 M after 48 hrs by Sulforhodamine B assay relative to control; conditions: read-out: GI; summary of the method: as §1
NCI-H460 = assay: Growth inhibition of human NCI-H460 cells at 10^-5 M after 48 hrs by Sulforhodamine B assay relative to control; conditions: NCI-H460, 48 h, read-out: GI; summary of the method: as §2
NCI-H23 = assay: Growth inhibition of human NCI-H23 cells at 10^-5 M after 48 hrs by Sulforhodamine B assay relative to control; conditions: NCI-H23, 48 h, read-out: GI; summary of the method: as §2
UO-31 = assay: Growth inhibition of human UO31 cells at 10^-5 M after 48 hrs by Sulforhodamine B assay relative to control; conditions: UO-31, 48 h, read-out: GI; summary of the method: as §3
SN12C = assay: Growth inhibition of human SN12C cells at 10^-5 M after 48 hrs by Sulforhodamine B assay relative to control; conditions: read-out: GI; summary of the method: as §2

Structure (SMILES)	inhibition of growth at 10 µM (MDA-MB-435) [%]	inhibition of growth at 10 µM (SF-539) [%]	inhibition of growth at 10 µM (OVCAR-8) [%]	inhibition of growth at 10 µM (Hs-578T) [%]	inhibition of growth at 10 µM (IGROV-1) [%]	inhibition of growth at 10 µM (MDA-MB-231) [%]	inhibition of growth at 10 µM (A549) [%]	inhibition of growth at 10 µM (NCI-H322M) [%]	inhibition of growth at 10 µM (T47D) [%]	inhibition of growth at 10 µM (OVCAR-4) [%]	inhibition of growth at 10 µM (MCF7) [%]	inhibition of growth at 10 µM (ACHN) [%]	inhibition of growth at 10 µM [1] [%]	inhibition of growth at 10 µM (U-251) [%]	inhibition of growth at 10 µM (LOX IMVI) [%]	inhibition of growth at 10 µM (NCI-H460) [%]	inhibition of growth at 10 µM (NCI-H23) [%]	inhibition of growth at 10 µM (UO-31) [%]	inhibition of growth at 10 µM (SN12C) [%]
CN1CCN(c2nc(-c3ccccn3)nc3sc4c(c23)CCCCCC4)CC1	4.89	37.4	-1.5	6.23	6.64	6.82	22.6	1.03	24.9	16	50.4	4.94	22.7	8.31	4.93	2.79	16	32.8	3.33
Clc1nc(-c2ccccn2)nc2sc3c(c12)CCCCCC3	8.64	2.75	12.9	8.7	10.2	-16.9	0.18	15.5	57.8	14.3	46	120	10.7	2.82	32.2	9.1	17.6	83.6	15.1
NNc1nc(-c2ccncc2)nc2sc3c(c12)CCCCCC3	1.01	-14.8	2.51	-13.7	-16.5	1.46	-1.81	3.42	0.16	18.7	5.87	8.69	2.44	6.15	5.88	-4.36	7.74	20.4	4.3
COc1ccc(N2CCN(c3nc(-c4ccncc4)nc4sc5c(c34)CCCCCC5)CC2)cc1	4.86	7.87	5.9	-5.59	3.43	12.1		-7.78	27	11.1	18.1	19.9	9.28	15.8	8.33	5.35	17.3	11.1	31.8
